Compounds with a hit are over-represented: about 2.5% of the library has one in this group of screens.
MC4R barr agon: human MC4R agonism via beta-arrestin. U2OS MC4R beta-arrestin complementation, luminescence; percent of melanotan II response, DMSO zero. activation, % at 8.9 µM. 360,000 tested, 0.98% active. AID 540308;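 active = activation above a per-plate cutoff, the mean activation of sample wells on that plate plus 3 SD, cut at about 8% in these data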
Target sequence (P32245 whole entry, looked up): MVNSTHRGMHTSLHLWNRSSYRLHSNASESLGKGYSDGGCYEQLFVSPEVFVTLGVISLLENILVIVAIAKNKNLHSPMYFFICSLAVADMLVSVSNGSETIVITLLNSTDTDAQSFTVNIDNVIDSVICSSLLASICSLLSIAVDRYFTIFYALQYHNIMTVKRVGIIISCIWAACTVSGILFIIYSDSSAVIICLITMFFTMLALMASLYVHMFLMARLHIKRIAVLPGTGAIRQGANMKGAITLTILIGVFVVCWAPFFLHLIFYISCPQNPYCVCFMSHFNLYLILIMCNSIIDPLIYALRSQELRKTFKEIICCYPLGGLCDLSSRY
NTR1 agonist: NTR1 (human) agonism; P30989; 330,000 tested, 0.17% active; NTR1-U2OS beta-arrestin-GFP spot imaging, agonist mode; activation, % at 20 µM;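 active = activation at or above 40% of the spot to cytoplasm intensity ratio, with at least 20 cells analyzed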;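 also: 0% = DMSO without peptide and 100% = 100 nM NTR1 peptide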
Exocytosis inh: lytic granule exocytosis inhibition. TALL-104 LAMP-1 surface exposure, flow cytometry; cells stimulated with thapsigargin and PMA. inhibition, % at 10 µM. 360,000 tested, 0.66% active. AID 651702;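 active = inhibition above about 55%, limit read from the data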
MC4R antagonist: blocks human MC4R cAMP signaling; P32245; AID 540295; 360,000 tested, 0.48% active; MC4R-expressing cells, MTII-stimulated cAMP, LANCE TR-FRET; inhibition, % at 6.5 µM;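 active = inhibition above its plate's cutoff, the mean of tested wells on that plate plus 3 SD, cut at about 29% in these data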;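 also: 0% = Melanotan II alone and 100% = Melanotan II plus saturating MCL0020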
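Material: U2OS-MC4R stable cell line | Reagent: Melanotan II challenge after compound preincubation | Doses: One concentration, 6.5 µM nominal | Incubation: 30-min compound preincubation, 1-h Melanotan II challenge, 1-h detection, room temperature | Signal: TR-FRET cAMP assay | Replicates: One well per compound, no replicates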
A1 inh: inhibitors of the anti-apoptotic protein A1, read as caspase activation; AID 2462; caspase activation, % (no concentration beside the values); 330,000 tested, 0.066% active; MEF A1-2A-BIM cells, Caspase-Glo 3/7 luminescence, 3 h; percent of clofoctol response, vehicle zero;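 active = over half of replicate activation scores above 10%, or exactly half above 10 with the replicate mean above 10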
HGIII-sPLA2 inh: Blocks human group III sPLA2 activity | Q9NZ20 | QFRET BODIPY PC-A2 liposome hydrolysis, fluorescence | inhibition, % at 12.2 µM | 370,000 tested, 0.56% active | AID 743126;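 active = inhibition above mean plus 3 SD of compounds lying within the high and low control bounds, cut at about 19% in these data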;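 also: 0% = median of test compound wells and 100% = no enzyme DMSO wells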
hGIII sPLA2 conf: human GIII-sPLA2 inhibition, confirmation; shares compounds with HGIII-sPLA2 inh; recombinant hGIII-sPLA2, BODIPY PC-A2 QFRET fluorescence; inhibition, % at 12.2 µM; 2,000 tested, 34% active; AID 743280;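 active = mean inhibition across triplicates above the hit cutoff set in the earlier primary screen, cut at about 19% in these data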;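 also: 0% = enzyme with DMSO and 100% = DMSO wells lacking enzyme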
BODIPY interf: counter-screen for HGIII-sPLA2 inhibitors: 535nm fluorescence interference | AID 743282 | shares compounds with HGIII-sPLA2 inh | BODIPY FL product fluorescence interference, QFRET | inhibition, % at 12.2 µM | 2,000 tested, 8.5% active;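 active = average inhibition above the solvent-only control mean plus 3 SD, cut at about 6% in these data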;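 also: 0% = DMSO with substrate plus product and 100% = DMSO with substrate alone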
535nm interf DR: interferes with 535nm fluorescence in dose response counter-screen; shares compounds with HGIII-sPLA2 inh; BODIPY FL product fluorescence interference, cell-free; IC50, µM; 240 tested, under 10 active; AID 743455;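 active = IC50 at or below 10 µM; inactive = IC50 above 10 µM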
Active calls of the source: *; . = not tested or not shown.

SMILES	MC4R barr agon	NTR1 agonist	Exocytosis inh	MC4R antagonist	A1 inh	HGIII-sPLA2 inh	hGIII sPLA2 conf	BODIPY interf	others
Cc1ccc(NC(=O)Cn2cccc2C2=NC(c3ccccc3)CO2)cc1C (stereo unspecified)	0	1	10	0	0	21*	-7	-13
Cc1cnn(CCC(=O)NNC(=S)NCC(C)C)c1	-1	-1	9	14	1	22*	8	-2
CNC(=S)N1CCN(c2nc(-c3ccc(F)cc3)cs2)CC1	-1	3	-3	1	0	20*	14	-1
COC(=O)[C@]12C[C@H](CC(=O)N3CCN(C(=O)c4ccco4)CC3)C(=O)N(Cc3ccc(Cl)cc3Cl)C1=C[C@H](COCc1ccccc1)O[C@@H]2C	.	.	.	.	.	-22	.	.
CS(=O)(=O)c1ccc(-c2sc3ccccc3c2C#CCCO)cc1	-1	10	-2	26	0	-37	.	.
COc1ccc(C(O)P(=O)(OCCC(C)C)c2ccc(N(C)C)cc2)cc1OC (stereo unspecified)	1	0	-13	-7	0	-3	.	.
CCc1ccccc1NC(=O)CCS(=O)(=O)c1ccc(C)cc1	-1	1	0	6	-2	20*	-2	-4
CCCn1cc(CCC(=O)Nc2ccc(Oc3cccnc3)cc2)c2ccccc21	.	.	.	.	.	-17	.	.
Cc1c(C(=O)NNC(=S)Nc2cccc(Cl)c2)nnn1-c1ccccc1	-4	0	-7	-1	0	31*	34*	9.3*
CC1CCCN(C(=S)Nc2ccc3nc4n(c(=O)c3c2)CCCCC4)C1 (stereo unspecified)	-2	2	-10	21	1	27*	10	-10
CC(C)NC(=S)NC(c1ccccc1)(c1ccccc1)c1ccccc1	0	3	-4	16	-1	22*	29*	-12
O=C(Nc1cc2c(ccc3ccccc32)oc1=O)C1CCCCC1	0	0	12	7	0	23*	-3	-4
COC(=O)[C@]12C=CCN1[C@@H](c1ccc(Cl)cc1)c1c(c3ccccc3n1S(=O)(=O)c1ccc(C)cc1)C2	.	.	.	.	.	5	.	.
Clc1nc(CN2CCOCC2)nc2sc3c(c12)CCC3	-2	0	-1	11	0	4	.	.
Cc1ccc(OCc2n[nH]c(=S)n2C2CCCCC2)cc1	5	3	-3	16	0	14	.	.
O=C(CN1CCN(c2ccccn2)CC1)Nc1cccc(Br)c1	0	1	2	9	0	-6	.	.
CCCCC(=O)NC(c1cccs1)c1cc(Cl)c2cccnc2c1O (stereo unspecified)	-3	2	0	28	0	24*	32*	0	535nm interf DR=>122
COc1ccccc1CN1C(=O)CNC1=S	-2	2	-2	-1	1	.	.	.
CCOc1ccccc1NC(=O)c1cccc(NC(=O)c2ccco2)c1	-1	3	0	-7	2	-12	.	.
COc1ccc(CN2C3=N[C@H](c4ccccc4)CC(=O)N3/C(=C\c3ccccc3)C2c2ccco2)c(OC)c1 (stereo partly specified)	.	.	.	.	.	0	.	.
Cc1ccccc1C(=O)NNC(=S)NC(=O)c1cccs1	-4	3	0	0	-1	34*	39*	-5	535nm interf DR=>122
